UBC13 inh – inhibitors of human UBC13 polyubiquitin chain formation; P61088; TR-FRET; inhibition, % at 20 µM; 330,000 tested, 0.47% active; in the data active = inhibition above about 45%, passing the limit was not always enough; inconclusive = no clear call, values can overlap the other calls
SR-BI uptake up – enhances SR-BI lipid uptake from DiI-HDL; CHO ldlA[mSR-BI] cells, DiI-HDL uptake fluorescence, 3 h; 100 = double the neutral-control signal; activation, % at 12.5 µM; 320,000 tested, 0.096% active;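 active = mean replicate activation of at least 60% and every replicate at or above 60%; inconclusive = mean or all-replicate condition met, but not both; inactive = mean below 60% and not all replicates reaching 60%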
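material = CHO ldlA[mSR-BI] cells | medium = Ham's F12 with 0.5% BSA, HEPES 25 mM, pH 7.4 | reagent = fluorescent DiI-HDL, 10 µg/mL final | compound dosing = single-point compound dose | incubation = 3 h, 37 °C | measured by = bottom-read fluorescence, 550/595 nm | measure = HDL uptake via cellular fluorescence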
SR-BI DiI inh – mouse SR-BI HDL lipid transfer inhibition. inhibition, % at 12.5 µM. ldlA[mSR-BI] CHO cells, DiI-HDL uptake fluorescence, 3 h. 320,000 tested, 0.96% active;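 active = mean replicate inhibition of at least 70% and a set share of replicates each scoring 70 or more; inconclusive = meets just one of the two criteria; inactive = fails both criteria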
Neddylation inh – inhibitors of human cullin neddylation; inhibition, % at 25 µM; AID 651699; TR-FRET cullin neddylation, biochemical; 360,000 tested, 0.58% active; P61081+Q13564; in the data active = inhibition above about 36%
Target sequence (P61081 whole entry, looked up): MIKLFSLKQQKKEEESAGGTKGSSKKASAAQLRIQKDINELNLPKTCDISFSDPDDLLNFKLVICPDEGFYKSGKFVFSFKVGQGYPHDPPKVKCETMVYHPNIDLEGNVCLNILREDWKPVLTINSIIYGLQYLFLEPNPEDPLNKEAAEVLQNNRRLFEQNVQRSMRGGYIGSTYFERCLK
Target sequence (Q13564 whole entry, looked up): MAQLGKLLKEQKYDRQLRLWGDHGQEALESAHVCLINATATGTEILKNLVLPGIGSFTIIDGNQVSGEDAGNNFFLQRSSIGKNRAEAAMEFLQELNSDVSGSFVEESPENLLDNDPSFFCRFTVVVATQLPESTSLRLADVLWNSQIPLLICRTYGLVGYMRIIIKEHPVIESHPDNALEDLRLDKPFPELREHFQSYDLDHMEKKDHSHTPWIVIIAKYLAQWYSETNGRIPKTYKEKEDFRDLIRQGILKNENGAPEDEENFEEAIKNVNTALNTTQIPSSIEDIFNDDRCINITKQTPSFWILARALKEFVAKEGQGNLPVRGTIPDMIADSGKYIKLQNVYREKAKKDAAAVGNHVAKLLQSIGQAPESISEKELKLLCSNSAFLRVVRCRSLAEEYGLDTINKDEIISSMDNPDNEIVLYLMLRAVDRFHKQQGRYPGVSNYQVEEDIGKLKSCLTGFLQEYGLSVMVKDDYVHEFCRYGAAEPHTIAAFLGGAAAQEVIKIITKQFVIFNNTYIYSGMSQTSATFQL
Large screens that a line does not name were inactive. Sampled rows, rich in hits. Any-hit rate of the full collection: about 1.9%.

CCN1C(=O)C(=Cc2cccc(OC)c2Oc2ccc([N+](=O)[O-])cc2[N+](=O)[O-])SC1=S	SR-BI DiI inh 75
COc1ccc(C(=O)Nc2ccc(NC(=O)c3ccco3)c(Cl)c2)cc1OC	SR-BI DiI inh 75
O=C(N/N=C/c1cc(Br)ccc1O)C(c1ccncc1)N1CCOCC1 (stereo not given)	Neddylation inh 47
O=[N+]([O-])c1ccccc1CCc1cnc(Cl)s1	SR-BI DiI inh 84
COc1ccc(C(=O)Nc2cccc([N+](=O)[O-])c2)cc1Br	SR-BI DiI inh 83
COc1cc(OC)c(NC(=O)c2cc3ccccc3cc2O)cc1Cl	SR-BI DiI inh 94 (not shown: UBC13 inh, Neddylation inh)
COc1cc(OC)cc(C(=O)Nc2nc(CC(=O)NCc3ccc(F)cc3)cs2)c1	none
Cc1nc(N)sc1C(=O)N/N=C/c1ccccc1[N+](=O)[O-]	UBC13 inh 95 (no result: SR-BI uptake up, SR-BI DiI inh)
CCCCOc1cccc(C(=O)NC(=S)Nc2cccc(NC(=O)c3ccccc3Cl)c2)c1	none
CCn1c2ccccc2c2cc(NC(=O)c3ccc(C)c([N+](=O)[O-])c3)ccc21	none
COCCNC(=O)c1cc2c(-c3ccc(Cl)cc3)nn(C)c2s1	SR-BI DiI inh 87 (not shown: Neddylation inh)
O=S(=O)(c1ccccc1)c1cnc(-c2ccccc2)nc1N1CCCC1	SR-BI DiI inh 85
CCCN1C(=O)c2cc(C(=O)Nc3ccc(OC)cc3OC)ccc2C1Nc1ccc(OC)cc1OC (stereo not given)	SR-BI DiI inh 74
Nc1nc(Nc2ccccc2)nc(NCc2ccco2)c1[N+](=O)[O-]	none
COCCOC(=O)C1=C(C)NC(=S)NC1c1cccs1 (stereo not given)	none
O=C(Nc1ccc(C(=O)N2CCOCC2)cc1)c1cc(-c2cccnc2)nc2ccc(Cl)cc12	SR-BI DiI inh 79
COc1ccc(N=c2oc3cc(O)ccc3cc2C(=O)Nc2ccccn2)cc1OC	SR-BI DiI inh 71
O=C(CN1C(=O)NC2(CCCc3ccccc32)C1=O)c1ccc(F)c(F)c1 (stereo not given)	none
COc1ccc(C2C(C#N)=C(N)Oc3cc(O)ccc32)cc1OC (stereo not given)	none
CN(CC(=O)Nc1c(Cl)cccc1Cl)C(=O)c1cc(S(=O)(=O)N(C)C)ccc1N1CCCC1	none
CCOc1ccc(NC(=O)CN(C)C(=O)CCCOc2ccc(Br)cc2)cc1OCC	SR-BI DiI inh 83
O=C(CSc1nnnn1C1CC1)Nc1ccc(S(=O)(=O)N2CCOCC2)cc1	none
Cc1cc(-c2ccc(C)c(S(=O)(=O)Nc3cc(C)on3)c2)on1	none
Cc1ccc(NC(=O)c2cnc(SCC(=O)NCC3CCCO3)n(C)c2=O)cc1C (stereo not given)	UBC13 inh 71.5
COc1ccc(-c2cc(C(=O)Nc3cc(C)n(Cc4ccc(Cl)cc4)n3)no2)cc1OC	SR-BI DiI inh inconclusive, Neddylation inh 47
O=C1NC(=O)C(Cc2ccc(Cl)cc2)(c2ccccc2)N1 (stereo not given)	none (no result: UBC13 inh)
CC(C)(C)c1ccc(OCCCC(=O)NNC(=O)c2ccccc2O)cc1	SR-BI DiI inh 120
COc1cc2c(cc1OC)CN(c1ccc([N+](=O)[O-])cc1C#N)CC2	none
Nc1ncnc2oc(-c3ccco3)c(-c3ccco3)c12	UBC13 inh 61, Neddylation inh 43
CC1C(=O)N(Cc2cn(Cc3ccco3)nn2)CCS(=O)(=O)N1Cc1ccc(-c2ccncc2)cc1 (stereo not given)	none (no result: UBC13 inh, SR-BI uptake up, SR-BI DiI inh)
O=C(Cc1cc(C(F)(F)F)cc(C(F)(F)F)c1)Nc1c(-c2ccccc2)[nH][nH]c1=O	none (no result: UBC13 inh, SR-BI uptake up, SR-BI DiI inh)
COc1ccc(OC)c(-c2cc(C(=O)NCc3ccco3)no2)c1	SR-BI DiI inh 81
Cc1ccccc1/C=C/C1=NCCN1	none
Cc1onc(-c2c(Cl)cccc2Cl)c1C(=O)c1c[nH]c(C(=O)NCC2CCCO2)c1 (stereo not given)	none
CCN(CC)S(=O)(=O)c1ccc(-c2nnc(SCc3nnc(-c4ccc(C)cc4)o3)n2CC)cc1	SR-BI DiI inh 72
COc1ccc(C(=O)NNC(=O)c2ccc3ccccc3c2O)cc1	SR-BI DiI inh 75
COc1ccc2oc(C(=O)NNC(=O)c3ccc(F)cc3)c(C)c2c1	Neddylation inh 42
COc1ccccc1CCNC(=O)c1cc(-c2ccncc2)nc2ccc(Br)cc12	SR-BI DiI inh 77 (no result: UBC13 inh)
CCCC(C)C(=O)Nc1nc(C)c(-c2csc(Nc3ccccc3OC)n2)s1 (stereo not given)	SR-BI DiI inh 84
COc1ccc(/C=C/C(O)=C(\C#N)c2nnc(N3CCOCC3)n2-c2ccccc2)cc1OC	SR-BI DiI inh 75
COc1cccc(OCC(=O)NNC(=O)c2ccc3ccccc3c2O)c1	SR-BI DiI inh 89 (not shown: SR-BI uptake up, Neddylation inh)
CCOc1ccc2nc(S(=O)(=O)NC(=O)C3(C)CCN3C(=O)CCc3cccs3)sc2c1 (stereo not given)	none (no result: UBC13 inh, SR-BI uptake up, SR-BI DiI inh)
Cc1cc(NC(=O)c2ccccc2F)n(-c2nc3ccccc3[nH]2)n1	SR-BI DiI inh 76
Cc1ccc(S(=O)(=O)N2CCOCC2)cc1NC(=O)Nc1ccc([N+](=O)[O-])cc1	none
O=C(NCCCNC(=O)c1c(F)cccc1F)c1c(F)cccc1F	SR-BI DiI inh 78
COc1ccc(CC(=O)Nc2nc(OCCN3CCCC3=O)cnc2-c2cccc(C(F)(F)F)c2)cc1	none (no result: UBC13 inh, SR-BI uptake up, SR-BI DiI inh)
CC(C)Nc1nc(Nc2ccccc2Cl)c2sccc2n1	none (no result: UBC13 inh, SR-BI uptake up, SR-BI DiI inh)
CCOC(=O)c1cc(-c2ccc3c(c2)OCCO3)nc2c1c(C)nn2CCC#N	UBC13 inh inconclusive (not shown: Neddylation inh)
O=C(NCc1nnc(SCC(=O)N2CCCC2)o1)c1ccccc1	none (no result: SR-BI uptake up)
Cc1ccccc1S(=O)(=O)NC(=O)C1(C)CCN1C(=O)Cc1ccccc1Cl (stereo not given)	none (no result: UBC13 inh, SR-BI uptake up, SR-BI DiI inh)
CCOC(=O)Nc1cc(OC)cc2ccc(C)nc12	none (no result: UBC13 inh, SR-BI uptake up, SR-BI DiI inh)
Cc1noc(C)c1NC(=O)N(C)C[C@@H]1OCc2cn(nn2)CCCC(=O)N([C@H](C)CO)C[C@H]1C	none (no result: UBC13 inh, SR-BI uptake up, SR-BI DiI inh)
Oc1ccc(C[C@H]2CNC(=S)N2CC2CCCN2C[C@H](Cc2ccc(O)cc2)N2C[C@H](Cc3ccc(O)cc3)N(CC3CCCCC3)C2=S)cc1 (stereo not given in full)	SR-BI uptake up 183 (no result: UBC13 inh)
COCCCNC(=O)c1cc2c(-c3ccc(Cl)cc3)nn(C)c2s1	SR-BI DiI inh 77
CCOC(=O)C1=C(N)Oc2cc(O)ccc2C1c1ccc(Br)cc1 (stereo not given)	none
COc1ccc(OC)c(NC(=O)C(=O)N/N=C/c2ccccc2[N+](=O)[O-])c1	SR-BI DiI inh 81
COc1ccc(/C=N/Nc2nc(-c3ccc(Cl)cc3)cc(C(F)(F)F)n2)c(OC)c1	SR-BI DiI inh 80
O=C(N/N=C/c1c[nH]c2ccccc12)c1cccc([N+](=O)[O-])c1	none
N/C(=N\N=C\c1ccco1)SC1CC(=O)N(c2ccccc2)C1=O (stereo not given)	none
CCOc1cccc(C(=O)Nc2ccc(NC(=O)c3cc4ccccc4o3)c(OC)c2)c1	SR-BI DiI inh 72 (not shown: Neddylation inh)
CCOc1ccc(C(=O)Nc2nc3ccccc3[nH]2)cc1OCC	SR-BI DiI inh 80.9
Cc1sc(N/N=C/c2cccs2)nc1-c1ccccc1	SR-BI DiI inh 73
COc1cccc(C(C(=O)NC2CCCC2)N(C(=O)c2ccco2)c2ccccc2)c1OC (stereo not given)	none (no result: SR-BI uptake up, SR-BI DiI inh)
CN(C(=O)Cn1nnc(-c2ccccc2)n1)C1CCS(=O)(=O)C1 (stereo not given)	none
Nc1ccc2c(c1)Nc1ccccc1CC2	none
Cc1ccccc1NS(=O)(=O)c1cc(C(=O)Nc2cccc([N+](=O)[O-])c2)ccc1C	SR-BI DiI inh 72
CCCCn1nnnc1C1(C)CCC(=O)N1Cc1cc(OC)ccc1OC (stereo not given)	none (no result: UBC13 inh, SR-BI uptake up, SR-BI DiI inh)
